Measurements as given in ChEMBL document CHEMBL4350987, “Design, synthesis and biological evaluation of novel substituted purine isosters as EGFR kinase inhibitors, with promising pharmacokinetic profile and in vivo efficacy” (Eur J Med Chem, 2019).
Calls of active or inactive are those of the source. The rule behind the calls is not given here.

Key:
[1] = molecular target: Receptor tyrosine-protein kinase erbB-2 (Homo sapiens) (UniProt P04626); test: Inhibition of human recombinant GST-tagged HER2 (catalytic domain 676 to end residues) autophosphorylation expressed in baculovirus infected Sf9 cells using poly( Glu, Tyr) 4:1 as substrate at 10 uM incubated for 60 mins by ELISA relative to control
In short: (§1)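 Wells coated with poly-Glu,Tyr (4:1), 20 µg/well overnight at 4 °C, then blocked with 5% BSA. GST-HER2 added at 200 ng/mL final in HEPES/NaCl/NaVO₄/BSA buffer. Reaction started with ATP spanning Km plus 10 mM MnCl₂ final, run 60 min at 37 °C, stopped with EDTA. Phosphotyrosine detected with HRP anti-pTyr and ABTS at 405 nm; triplicate.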

[2] = molecular target: Receptor tyrosine-protein kinase erbB-2 (Homo sapiens) (UniProt P04626); test: Inhibition of human recombinant GST-tagged HER2 (catalytic domain 676 to end residues) autophosphorylation expressed in baculovirus infected Sf9 cells using poly( Glu, Tyr) 4:1 as substrate at 1 uM incubated for 60 mins by ELISA relative to control; in short: as §1
[3] = molecular target: Receptor tyrosine-protein kinase erbB-2 (Homo sapiens) (UniProt P04626); test: Inhibition of HER2 autophosphorylation in human HCC1954 cells overexpressing HER2 at 0.02 to 2 uM incubated for 1 hr by Western blot analysis; assay type: cell-based
In short: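 HCC-1954 cells at 60-70% confluence exposed to 0.02 and 2 μM compound for 1 h, then lysed in RIPA with protease inhibitors. About 10 µg protein separated by SDS-PAGE and blotted to PVDF. Phospho- and total HER2 antibodies at 1:1000, HRP secondaries, ECL read-out; β-actin used for normalization.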

[4] = system: A549; test: Antiproliferative activity against human A549 cells overexpressing EGFR assessed as reduction in cell viability at 1 to 60 uM incubated for 72 hrs by MTT assay; assay type: functional, cell-based
[5] = system: HCC1954; test: Antiproliferative activity against human HCC1954 cells overexpressing HER2 assessed as reduction in cell viability at 1 to 60 uM incubated for 72 hrs by MTT assay; assay type: functional, cell-based
[6] = molecular target: Epidermal growth factor receptor (Homo sapiens) (UniProt P00533); test: Inhibition of EGFR autophosphorylation in human A549 cells overexpressing EGFR at 1 to 10 uM treated with compound for 10 mins prior to EGF stimulation for 10 mins by Western blot analysis; assay type: cell-based
In short: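 A549 cells grown to 60-70% confluence, then serum-starved 24 h. Exposed to compound for 10 min, then stimulated with 100 ng/mL EGF for 10 min at 37 °C and lysed in RIPA with protease inhibitors. About 10 µg protein run on SDS-PAGE, blotted to PVDF. Phospho- and total EGFR probed at 1:1000, HRP secondaries, ECL detection; β-actin for normalization.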

[7] = system: A549; test: Antiproliferative activity against human A549 cells overexpressing EGFR assessed as reduction in cell viability incubated for 72 hrs by MTT assay; assay type: functional, cell-based; conditions: A549, 72 h
In short: (§2)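 Cells seeded at 5×10^3/well in complete medium (DMEM or RPMI, 10% FBS) and left 24 h at 37 °C, 5% CO2. Compounds added at 0.5–150 μM for 72 h. MTT (0.3 mg/mL in PBS) applied for 3 h, formazan dissolved in DMSO, OD read at 570 nm against 650 nm reference. IC50 from four-parameter logistic fit; three experiments in triplicate.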

[8] = system: NCI-H1975; test: Antiproliferative activity against human NCI-H1975 cells assessed as reduction in cell viability incubated for 72 hrs by MTT assay; assay type: functional, cell-based; conditions: NCI-H1975, 72 h; in short: as §2
[9] = system: HCC1954; test: Antiproliferative activity against human HCC1954 cells overexpressing HER2 assessed as reduction in cell viability incubated for 72 hrs by MTT assay; assay type: functional, cell-based; conditions: HCC1954, 72 h; in short: as §2
[10] = system: MCF7; test: Antiproliferative activity against human MCF7 cells assessed as reduction in cell viability incubated for 72 hrs by MTT assay; assay type: functional, cell-based; conditions: MCF7, 72 h; in short: as §2
[11] = Drug uptake in human A549 cells overexpressing EGFR at 1 uM measured after 48 hrs by LC-MS/MS analysis; assay type: ADME, cell-based; conditions: a549, 48 h
In short: (§3)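 A549 cells plated at 1.5×10^5 cells/well and exposed to 1 µM compound for 1, 4, 8, 24 and 48 h. Cells washed twice with ice-cold PBS, then lysed. Intracellular amount measured by LC-MS/MS against standard curves with a stable internal standard.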

[12] = Cmax in C57BL/6N mouse at 34 micromol/kg, po measured upto 24 hrs by LC-MS/MS analysis; assay type: ADME, organism-based; parameters: route oral; conditions: in vivo, 34 µmol/kg
In short: (§4)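 Male C57BL/6N mice, 10-12 weeks old, n = 5 per group, fasted overnight, single oral gavage dose in 0.5% carboxymethyl cellulose: 0.1% Tween 80 in water. Serial tail bleeds of 10 μL at 0.25, 0.5, 1, 2, 4, 6, 8 and 24 h into 0.1 M citric acid pH 4.5, stored at -80 °C. Samples processed by protein precipitation and evaporation, then quantified in blood by LC-MS/MS.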

[13] = Tmax in C57BL/6N mouse at 34 micromol/kg, po measured upto 24 hrs by LC-MS/MS analysis; assay type: ADME, organism-based; conditions: in vivo, 34 µmol/kg; in short: as §4
[14] = AUC (0 to 24 hrs) in C57BL/6N mouse at 34 micromol/kg, po measured upto 24 hrs by LC-MS/MS analysis; assay type: ADME, organism-based; parameters: time < 24 hr, route oral; conditions: in vivo, 34 µmol/kg; in short: as §4
[15] = AUC (1 to 48 hrs) in human A549 cells overexpressing EGFR at 1 uM measured per 0.1 million cells by LC-MS/MS analysis; conditions: a549, 48 h
[16] = system: A549; test: Antitumor activity against human A549 cells overexpressing EGFR xenografted in NOD/SCID mouse assessed as tumor volume at 86 micromol/kg, po administered once daily for 27 days measured at day 27 at 2 hrs after last administered dose (reference value: 1869 +/- 134 mm3); assay type: functional
In short: (§5)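 NOD/SCID mice (n=4 per group, 2 male, 2 female) injected in each flank with 5×10⁶ A549 cells in DMEM, 10% FBS. Daily oral dosing started at about 150–160 mm³ tumors; vehicle 0.5% carboxymethyl cellulose: 0.1% Tween 80 in water. Caliper measurements every three days, V = π×D×d²/6. Body weight and signs of discomfort monitored. Study ended day 27, 2 h post last dose.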

[17] = Toxicity in NOD/SCID mouse xenografted with human A549 cells overexpressing EGFR assessed as changes in body weight at 86 micromol/kg, po administered once daily for 27 days; assay type: organism-based; conditions: in vivo, 648 h; in short: as §5
[18] = Drug concentration in NOD/SCID mouse blood xenografted with human A549 cells overexpressing EGFR at 86 micromol/kg, po administered once daily for 27 days and measured at day 27 at 2 hrs after last administered dose by LC-MS/MS analysis; assay type: ADME, organism-based; conditions: 86 µmol/kg, read-out: Ct
In short: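 A549 xenografts in NOD/SCID mice dosed orally once daily for 27 days, vehicle 0.5% carboxymethyl cellulose: 0.1% Tween 80 in water. Blood collected 2 h after the final dose on day 27, with animals euthanized under isoflurane. Drug level quantified by LC-MS/MS.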

[19] = Drug uptake in human A549 cells overexpressing EGFR at 1 uM measured after 24 hrs by LC-MS/MS analysis; assay type: ADME, cell-based; conditions: a549, 24 h; in short: as §3

Epidermal growth factor receptor (Homo sapiens), sequence (P00533 whole entry): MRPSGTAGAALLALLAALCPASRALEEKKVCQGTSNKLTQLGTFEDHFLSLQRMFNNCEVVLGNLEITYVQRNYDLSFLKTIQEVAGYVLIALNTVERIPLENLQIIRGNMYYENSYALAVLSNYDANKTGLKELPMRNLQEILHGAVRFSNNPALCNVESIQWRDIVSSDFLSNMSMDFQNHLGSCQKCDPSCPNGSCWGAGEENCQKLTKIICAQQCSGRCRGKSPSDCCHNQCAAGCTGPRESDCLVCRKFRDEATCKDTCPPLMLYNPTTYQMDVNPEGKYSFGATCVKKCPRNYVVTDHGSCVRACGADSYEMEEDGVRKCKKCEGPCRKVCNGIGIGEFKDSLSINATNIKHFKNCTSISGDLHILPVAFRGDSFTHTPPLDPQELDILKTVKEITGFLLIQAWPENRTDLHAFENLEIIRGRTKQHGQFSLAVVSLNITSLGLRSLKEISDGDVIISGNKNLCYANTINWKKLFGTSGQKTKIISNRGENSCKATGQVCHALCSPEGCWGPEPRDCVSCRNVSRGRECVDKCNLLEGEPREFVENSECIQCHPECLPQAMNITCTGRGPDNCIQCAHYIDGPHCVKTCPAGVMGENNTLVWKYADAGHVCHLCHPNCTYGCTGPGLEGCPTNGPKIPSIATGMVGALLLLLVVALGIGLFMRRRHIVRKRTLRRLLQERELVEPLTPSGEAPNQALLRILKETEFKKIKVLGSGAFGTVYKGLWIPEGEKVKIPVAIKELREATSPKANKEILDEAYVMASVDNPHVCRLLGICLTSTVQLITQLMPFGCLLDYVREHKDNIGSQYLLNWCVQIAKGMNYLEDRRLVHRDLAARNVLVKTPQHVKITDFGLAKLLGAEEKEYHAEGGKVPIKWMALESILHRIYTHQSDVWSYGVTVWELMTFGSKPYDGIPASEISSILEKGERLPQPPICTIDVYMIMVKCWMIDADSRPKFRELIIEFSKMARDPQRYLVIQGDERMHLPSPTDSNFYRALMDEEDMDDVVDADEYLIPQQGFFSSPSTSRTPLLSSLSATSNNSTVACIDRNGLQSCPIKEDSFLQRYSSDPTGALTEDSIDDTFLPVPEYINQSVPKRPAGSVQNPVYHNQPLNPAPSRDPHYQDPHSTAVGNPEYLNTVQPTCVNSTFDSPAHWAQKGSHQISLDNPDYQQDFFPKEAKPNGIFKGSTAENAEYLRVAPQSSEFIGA
Receptor tyrosine-protein kinase erbB-2 (Homo sapiens), sequence (P04626 whole entry, the tested form may be a part): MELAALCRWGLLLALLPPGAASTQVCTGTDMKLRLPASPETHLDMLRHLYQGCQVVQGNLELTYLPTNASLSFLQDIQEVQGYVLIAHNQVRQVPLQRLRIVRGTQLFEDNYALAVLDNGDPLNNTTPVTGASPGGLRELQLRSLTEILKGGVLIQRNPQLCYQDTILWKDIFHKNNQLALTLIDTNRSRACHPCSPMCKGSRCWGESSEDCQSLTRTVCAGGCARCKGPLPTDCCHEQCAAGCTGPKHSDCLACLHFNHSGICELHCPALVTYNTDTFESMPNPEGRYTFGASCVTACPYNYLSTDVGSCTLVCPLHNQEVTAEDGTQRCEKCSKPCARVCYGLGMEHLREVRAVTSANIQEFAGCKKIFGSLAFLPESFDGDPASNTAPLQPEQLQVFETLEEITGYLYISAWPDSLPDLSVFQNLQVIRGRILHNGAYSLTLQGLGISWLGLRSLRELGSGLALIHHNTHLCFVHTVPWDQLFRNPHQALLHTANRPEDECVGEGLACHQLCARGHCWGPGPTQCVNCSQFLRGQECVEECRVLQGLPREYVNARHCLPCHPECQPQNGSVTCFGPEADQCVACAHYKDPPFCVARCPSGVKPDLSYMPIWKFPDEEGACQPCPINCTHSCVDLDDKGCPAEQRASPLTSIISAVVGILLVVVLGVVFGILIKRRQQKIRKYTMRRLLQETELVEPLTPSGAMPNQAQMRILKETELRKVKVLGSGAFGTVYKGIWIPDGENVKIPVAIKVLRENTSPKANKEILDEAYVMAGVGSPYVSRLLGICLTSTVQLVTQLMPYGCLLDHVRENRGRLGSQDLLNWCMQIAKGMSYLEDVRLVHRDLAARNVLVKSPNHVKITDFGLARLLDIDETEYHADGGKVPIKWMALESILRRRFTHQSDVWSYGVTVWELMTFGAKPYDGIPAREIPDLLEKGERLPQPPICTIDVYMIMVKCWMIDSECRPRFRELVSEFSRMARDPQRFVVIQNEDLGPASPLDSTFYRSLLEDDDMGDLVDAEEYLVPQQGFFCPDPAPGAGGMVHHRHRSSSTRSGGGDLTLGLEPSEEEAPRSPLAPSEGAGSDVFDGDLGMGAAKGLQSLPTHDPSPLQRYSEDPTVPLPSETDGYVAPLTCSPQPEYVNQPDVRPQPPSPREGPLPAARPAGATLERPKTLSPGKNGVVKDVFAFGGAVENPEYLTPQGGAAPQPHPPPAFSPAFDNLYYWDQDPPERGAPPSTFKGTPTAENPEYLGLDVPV

Row | inhibition [1] [%] | inhibition [2] [%] | inhibition [3] | inhibition [6] | IC50 [7] [µM] | IC50 [8] [µM] | IC50 [9] [µM] | IC50 [10] [µM] | Drug uptake [11] | Cmax [12] [nM] | Tmax [13] [h] | AUC(0-t) at 24 h [14] [µM·h] | AUC [15] [nmol/100.000 cells x h] | concentration at 2 h [18] [nM] | Drug uptake [19] | Structure (SMILES) | inhibition [4] | inhibition [5] | Activity [16] [mm3] | Activity [17]
1 | 86 | 51 | Active |  |  |  |  |  |  |  |  |  |  |  |  | Fc1cccc(COc2ccc(Nc3ncnc4[nH]c(-c5ccco5)nc34)cc2Cl)c1 | Active | Active |  | 
2 | 34 | 25 | Active | Active |  |  |  |  |  |  |  |  |  |  |  | CS(=O)(=O)CCNCc1ccc(-c2nc3c(Nc4ccc(OCc5cccc(F)c5)c(Cl)c4)nccc3[nH]2)o1 |  |  |  | 
3 | 32 | 28 |  | Active | 33 | 30 | 14 | 105 | 0.01 nmol/100,000 cells | 70 | 2 | 0.87 | 0.35 |  |  | CS(=O)(=O)CCNCc1ccc(-c2nc3c(Nc4ccc(OCc5cccc(F)c5)c(Cl)c4)ncnc3[nH]2)o1 | Active | Active |  | 
4 | 46 | 33 | Active | Active |  |  |  |  |  |  |  |  |  |  |  | CS(=O)(=O)CCNCc1ccc(-c2nc3c(Nc4ccc(OCc5cccc(F)c5)c(Cl)c4)ccnc3[nH]2)o1 | inactive | inactive |  | 
5 | 79 | 10 |  |  |  |  |  |  |  |  |  |  |  |  |  | Fc1cccc(COc2ccc(Nc3ncc(F)c4[nH]c(-c5ccco5)nc34)cc2Cl)c1 |  |  |  | 
6 | 86 | 82 |  |  |  |  |  |  |  |  |  |  |  |  |  | Fc1cccc(COc2ccc(Nc3nccc4[nH]c(-c5ccco5)nc34)cc2Cl)c1 | inactive | inactive |  | 
7 | 13 | 0 | Active |  |  |  |  |  |  |  |  |  |  |  |  | CS(=O)(=O)CCNCc1ccc(-c2nc3c(Nc4ccc(OCc5cccc(F)c5)c(Cl)c4)ncc(F)c3[nH]2)o1 |  |  |  | 
8 | 58 | 24 |  | Active | 3 | 10 | 9 | 126 | 0.04 nmol/100,000 cells | 300 | 2 | 2.1 | 1.5 | 640 | Active | Fc1cccc(COc2ccc(Nc3ccnc4[nH]c(-c5ccco5)nc34)cc2Cl)c1 | Active | Active | 1311 | Non-Toxic
9 | 97 | 86 | Active |  | 11 | 9 | 5 | 95 | 0.02 nmol/100,000 cells | 1470 | 2 | 6.7 | 1.06 | 2810 |  | CS(=O)(=O)CCNCc1ccc(-c2ccc3ncnc(Nc4ccc(OCc5cccc(F)c5)c(Cl)c4)c3c2)o1 [LAPATINIB] |  |  | 1338 | 
